Source: ChEMBL document CHEMBL3865830, “Multifunctional diamine AGE/ALE inhibitors with potential therapeutical properties against Alzheimer's disease” (Eur J Med Chem, 2016)
One block for each molecule: values may come before it.

Columns and labels:
[1] = Reactive carbonyl species trapping activity of compound assessed as MGO adduct formation at 10 mM preincubated for 24 hrs with MGO measured after 24 hrs by LCMS analysis; format: physicochemical; details: 10000 µM
[2] = Metal chelating activity of compound assessed as compound-Cu2+ complex formation at 0.05 mM after 10 mins in presence of CuSO4.5H2O by complexometric indicator murexide based UV-Vis spectrophotometric analysis; format: physicochemical; details: 50 µM
Procedure, shortened: (§1)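 Compound (0.02-2 mM) incubated with CuSO4 (120 µM) for 10 min at rt, in 10 mM hexamine/HCl with 10 mM KCl (pH 5.0), or in buffer/MeOH 75:25 for poorly soluble compounds. Murexide added, 1 min more. The A485/A520 ratio gives free Cu2+ from a CuSO4 calibration curve (0-125 µM). % chelation is taken by difference from the no-compound control; triplicates.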

[3] = Metal chelating activity of compound assessed as compound-Cu2+ complex formation at 0.08 mM after 10 mins in presence of CuSO4.5H2O by complexometric indicator murexide based UV-Vis spectrophotometric analysis; format: physicochemical; details: 80 µM; procedure, shortened: as §1
Rattus norvegicus = species: Rattus norvegicus; assay: Cytotoxicity against rat […] PC12 cells assessed as reduction in cell viability at 10 to 100 uM after 24 hrs by WST8-based CCK8 assay; format: toxicity; details: pc-12, 24 h
Procedure, shortened: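 PC12 Adh cells (rat pheochromocytoma-derived) grown in F-12K with 2.5% FBS, 15% horse serum and pen/strep at 37 °C, 5% CO2. Seeded at 5×10^3 cells/well; treated at 80% confluency with 10 or 100 µM for 24 h. 10% DMSO served as positive cytotoxicity control. CCK-8 added for 1 h at 37 °C, absorbance read at 450 nm. Viability given as % of untreated cells; at least three experiments in triplicate.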

[4] = Reactive carbonyl species trapping activity of compound assessed as MDA adduct formation at 10 mM preincubated for 24 hrs with MDA measured after 5 hrs by LCMS analysis; format: physicochemical; details: 10000 µM
[5] = Reactive carbonyl species trapping activity of compound assessed as MDA adduct formation at 10 mM preincubated for 24 hrs with MDA measured after 0.5 hrs by LCMS analysis; format: physicochemical; details: 10000 µM
[6] = Reactive carbonyl species trapping activity of compound assessed as MGO adduct formation at 10 mM preincubated for 24 hrs with MGO measured after 5 hrs by LCMS analysis; format: physicochemical; details: 10000 µM
[7] = Metal chelating activity of compound assessed as compound-Cu2+ complex formation at 0.02 mM after 10 mins in presence of CuSO4.5H2O by complexometric indicator murexide based UV-Vis spectrophotometric analysis; format: physicochemical; details: 20 µM; procedure, shortened: as §1
[8] = Antioxidant activity assessed as inhibition of AAPH-induced peroxyl radical generation measured as trolox equivalent at 10 uM preincubated for 30 mins followed by AAPH addition measured evey 60 secs for 60 cycles by ORAC-FL assay; format: functional; details: in the assay text read “90 secs” for “60 secs”
Procedure, shortened: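 Fluorescein (12 nM) preincubated with compound (1-20 µM) or Trolox standard (1-50 µM) in D-PBS, at least 30 min at 37 °C. Reaction started with AAPH (30 mM). Fluorescence (ex 485/em 520 nm) read every 90 s for 60 cycles. Net AUC is converted to Trolox equivalents via the Trolox calibration line. Values are reported at 10 µM, from at least three independent experiments in triplicate.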

[9] = Reactive carbonyl species trapping activity of compound assessed as MGO adduct formation at 10 mM preincubated for 24 hrs with MGO measured after 0.5 hrs by LCMS analysis; format: physicochemical; details: 10000 µM
[10] = Reactive carbonyl species trapping activity of compound assessed as MDA adduct formation at 10 mM preincubated for 24 hrs with MDA measured after 0.25 hrs by LCMS analysis; format: physicochemical; details: 10000 µM
[11] = Metal chelating activity of compound assessed as compound-Cu2+ complex formation at 1 mM after 10 mins in presence of CuSO4.5H2O by complexometric indicator murexide based UV-Vis spectrophotometric analysis; format: physicochemical; details: 1000 µM; procedure, shortened: as §1
[12] = Metal chelating activity of compound assessed as compound-Cu2+ complex formation at 0.1 mM after 10 mins in presence of CuSO4.5H2O by complexometric indicator murexide based UV-Vis spectrophotometric analysis; format: physicochemical; details: 100 µM; procedure, shortened: as §1
[13] = Reactive carbonyl species trapping activity of compound assessed as MDA adduct formation at 10 mM preincubated for 24 hrs with MDA measured after 1 hr by LCMS analysis; format: physicochemical; details: 10000 µM
[14] = Reactive carbonyl species trapping activity of compound assessed as MGO adduct formation at 10 mM preincubated for 24 hrs with MGO measured after 15 mins by LCMS analysis; format: physicochemical; details: 0.25 h, 10000 µM
[15] = Reactive carbonyl species trapping activity of compound assessed as MGO adduct formation at 10 mM preincubated for 24 hrs with MGO measured after 1 hr by LCMS analysis; format: physicochemical; details: 10000 µM
[16] = Metal chelating activity of compound assessed as compound-Cu2+ complex formation at 200 uM after 10 mins in presence of CuSO4.5H2O by complexometric indicator murexide based UV-Vis spectrophotometric analysis; format: physicochemical; procedure, shortened: as §1
[17] = Reactive carbonyl species trapping activity of compound assessed as MDA adduct formation at 10 mM preincubated for 24 hrs with MDA measured after 24 hrs by LCMS analysis; format: physicochemical; details: 10000 µM
[18] = Metal chelating activity of compound assessed as compound-Cu2+ complex formation at 0.5 mM after 10 mins in presence of CuSO4.5H2O by complexometric indicator murexide based UV-Vis spectrophotometric analysis; format: physicochemical; details: 500 µM; procedure, shortened: as §1
[19] = Reactive carbonyl species trapping activity of compound assessed as MGO adduct formation at 10 mM preincubated for 24 hrs with MGO measured after 0.25 hrs by LCMS analysis; format: physicochemical; details: 10000 µM
[20] = Metal chelating activity of compound assessed as compound-Cu2+ complex formation at 2 mM after 10 mins in presence of CuSO4.5H2O by complexometric indicator murexide based UV-Vis spectrophotometric analysis; format: physicochemical; details: 2000 µM; procedure, shortened: as §1

SMILES: NCCN [ETHYLENEDIAMINE]
Activity [2]: 44.49%
Activity [3]: 64.61%
Activity [7]: 18.81%
Activity [11]: 100%
Activity [12]: 69.82%
Activity [16]: 100%
Activity [18]: 100%
Activity [20]: 100%

SMILES: Cl.Cl.NCC(N)C(=O)N1CCNCC1 (stereo not drawn)
Activity [1]: 82%
Activity [2]: 7.07%
Activity [3]: 10.65%
Activity (Rattus norvegicus): Non-Toxic
Activity [4]: 100%
Activity [5]: 100%
Activity [6]: 51%
Activity [7]: 3.25%
Activity (umolequiv/umol) [8]: 0
Activity [9]: 33%
Activity [10]: 100%
Activity [11]: 51.61%
Activity [12]: 13.97%
Activity [13]: 100%
Activity [15]: 37%
Activity [16]: 23.6%
Activity [17]: 100%
Activity [18]: 40.27%
Activity [20]: 62.15%

SMILES: COc1cc(/C=C/C(=O)NCCCCC(N)CN)ccc1O.Cl.Cl (stereo not drawn)
Activity [1]: 100%
Activity [2]: 7.96%
Activity [3]: 12.17%
Activity (Rattus norvegicus): Non-Toxic
Activity [4]: 24%
Activity [5]: 17%
Activity [6]: 100%
Activity [7]: 5.39%
Activity (umolequiv/umol) [8]: 1.5
Activity [9]: 100%
Activity [10]: 17%
Activity [11]: 52.15%
Activity [12]: 15.88%
Activity [13]: 17%
Activity [14]: 100%
Activity [15]: 100%
Activity [17]: 100%
Activity [18]: 42.89%
Activity [19]: 100%
Activity [20]: 59.06%

Now from value to molecule, other results behind:

Activity [1]: 100%
Activity [2]: 14%
Activity [3]: 22.88%
Activity [4]: 69%
Activity [5]: 67%
Activity [6]: 88%
Activity [7]: 5.71%
Activity [9]: 85%
Activity [10]: 50%
Activity [11]: 78.48%
Activity [12]: 29.96%
Activity [13]: 68%
Activity [14]: 81%
Activity [15]: 87%
Activity [16]: 52.75%
Activity [17]: 87%
Activity [18]: 74.33%
Activity [19]: 81%
Activity [20]: 76.14%
SMILES: Cl.Cl.NCC(N)CCC(=O)N1CCN(C(=O)c2cc(O)c(O)c(O)c2)CC1 (stereo not drawn)
Activity (Rattus norvegicus): Non-Toxic
Activity (umolequiv/umol) [8]: 0.89

Activity [1]: 59%
Activity [2]: 0%
Activity [3]: 0.38%
Activity [4]: 38%
Activity [5]: 32%
Activity [6]: 58%
Activity [7]: 0.73%
Activity [9]: 51%
Activity [10]: 23%
Activity [11]: 16.92%
Activity [12]: 0.72%
Activity [13]: 40%
Activity [14]: 46%
Activity [16]: 1.53%
Activity [17]: 66%
Activity [18]: 5.39%
Activity [19]: 46%
Activity [20]: 41.7%
SMILES: NCCC(=O)N[C@@H](Cc1cnc[nH]1)C(=O)O [CARNOSINE]

Activity [2]: 12.05%
Activity [3]: 19.27%
Activity [7]: 6.59%
Activity [11]: 61.48%
Activity [12]: 21.41%
Activity [16]: 33.91%
Activity [18]: 51.43%
Activity [20]: 67.84%
SMILES: Cl.Cl.NCC(N)CCCCNC(=O)CCn1cccc(OCc2ccccc2)c1=O (stereo not drawn)

Activity [1]: 100%
Activity [2]: 24.51%
Activity [3]: 34.87%
Activity [4]: 73%
Activity [6]: 99%
Activity [7]: 12.05%
Activity [9]: 96%
Activity [10]: 65%
Activity [11]: 85.56%
Activity [12]: 41.17%
Activity [13]: 69%
Activity [14]: 98%
Activity [16]: 62.77%
Activity [17]: 95%
Activity [18]: 81.17%
Activity [19]: 98%
Activity [20]: 87.04%
SMILES: Cl.Cl.NCC(N)CCCCNC(=O)CCn1cccc(O)c1=O (stereo not drawn)
Activity (Rattus norvegicus): Non-Toxic
Activity (umolequiv/umol) [8]: 1.21
